Source: ChEMBL document CHEMBL4043097, “Synthesis and evaluation of hydroxychalcones as multifunctional non-purine xanthine oxidase inhibitors for the treatment of hyperuricemia” (Bioorg Med Chem Lett, 2017)

Tests used:
[1] = target: T1, Xanthine dehydrogenase/oxidase (Bos taurus, UniProt P80457); experiment: Inhibition of bovine milk xanthine oxidase pre-incubated for 30 mins followed by xanthine addition and measured every 30 secs for 5 mins by spectrophotometry
[2] = Antioxidant activity assessed as ABTS free radical scavenging activity by measuring trolox equivalents after 6 mins; format: functional
How it was run: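 ABTS radical scavenging, expressed as trolox equivalent: (mmol trolox)/(mmol tested compound).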

[3] = Antioxidant activity assessed as DPPH free radical scavenging activity incubated for 30 mins; format: functional
[4] = Antioxidant activity assessed as DPPH free radical scavenging activity incubated for 30 mins at 2000 uM; format: functional
How it was run: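 DPPH radical scavenging, given as percent inhibitory rate with test compound at 2000 µM.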

Mus musculus [5] = experiment: Anti-hyperuricemic activity in potassium oxonate-induced hyperuricemic Kun-Ming mouse assessed as serum uric acid level at 50 mg/kg/day, ig for 7 days and measured 1 hr post last dose (reference value: 5.89 +/- 0.36 mg/dl); format: functional
Mus musculus [6] = experiment: Anti-hyperuricemic activity in potassium oxonate-induced hyperuricemic Kun-Ming mouse assessed as xanthine oxidase activity per gram of protein at 50 mg/kg/day, ig for 7 days and measured 1 hr post last dose (reference value: 81.5 +/- 1.4 U/g protein); format: functional
Mus musculus [7] = experiment: Toxicity in Kun-Ming mouse assessed as induction of mortality at 5000 mg/kg, ig measured continuously for first 4 hrs and intermittently for next 24 hrs; format: organism-based; conditions: in vivo, po
How it was run: (§1)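 Mice received a single 5,000 mg/kg dose. They were watched continuously for the first 4 h and intermittently over the next 24 h for abnormal behaviour and mortality. Water intake, food intake and body weight were tracked over the experimental period. The protocol was adapted from an earlier reported acute toxicity study.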

Mus musculus [8] = experiment: Toxicity in Kun-Ming mouse assessed as effect on water consumption at 5000 mg/kg, ig measured continuously for first 4 hrs and intermittently for next 24 hrs; format: organism-based; conditions: in vivo, po; how it was run: as §1
Mus musculus [9] = experiment: Anti-hyperuricemic activity in potassium oxonate-induced hyperuricemic Kun-Ming mouse assessed as serum uric acid level at 10 mg/kg/day, ig for 7 days and measured 1 hr post last dose (reference value: 5.89 +/- 0.36 mg/dl); format: functional
Mus musculus [10] = experiment: Anti-hyperuricemic activity in potassium oxonate-induced hyperuricemic Kun-Ming mouse assessed as xanthine oxidase activity per gram of protein at 10 mg/kg/day, ig for 7 days and measured 1 hr post last dose (reference value: 81.5 +/- 1.4 U/g protein); format: functional
Mus musculus [11] = experiment: Toxicity in Kun-Ming mouse assessed as induction of body weight reduction at 5000 mg/kg, ig measured continuously for first 4 hrs and intermittently for next 24 hrs; format: organism-based; conditions: in vivo, po; how it was run: as §1
Mus musculus [12] = experiment: Toxicity in Kun-Ming mouse assessed as effect on food consumption at 5000 mg/kg, ig measured continuously for first 4 hrs and intermittently for next 24 hrs; format: organism-based; conditions: in vivo, po; how it was run: as §1
[13] = target: T1, Xanthine dehydrogenase/oxidase; experiment: Inhibition of bovine milk xanthine oxidase at 1000 uM pre-incubated for 30 mins followed by xanthine addition and measured every 30 secs for 5 mins by spectrophotometry; conditions: cattle
How it was run: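 XO inhibition tested up to 1000 µM, the highest concentration tested; compounds precipitate above this. IC50 values from three experiments, reported as mean ± SEM.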

[14] = target: T1, Xanthine dehydrogenase/oxidase; experiment: Mixed type inhibition of bovine milk xanthine oxidase pre-incubated for 30 mins followed by xanthine addition and measured every 30 secs for 5 mins by spectrophotometry based L-B plot analysis; conditions: cattle
How it was run: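 Inhibition type from Michaelis–Menten kinetics. Initial XO velocity measured at increasing xanthine concentrations with inhibitor at 0, 25, 50 and 100 µM. Activity read as change in absorbance at 295 nm per unit time; mode assigned from overlaid Lineweaver–Burk reciprocal plots.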

Mus musculus [15] = experiment: Anti-hyperuricemic activity in potassium oxonate-induced hyperuricemic Kun-Ming mouse assessed as reduction in serum uric acid level at 10 and 50 mg/kg/day, ig for 7 days and measured 1 hr post last dose; format: functional, organism-based

T1 sequence (P80457 whole entry): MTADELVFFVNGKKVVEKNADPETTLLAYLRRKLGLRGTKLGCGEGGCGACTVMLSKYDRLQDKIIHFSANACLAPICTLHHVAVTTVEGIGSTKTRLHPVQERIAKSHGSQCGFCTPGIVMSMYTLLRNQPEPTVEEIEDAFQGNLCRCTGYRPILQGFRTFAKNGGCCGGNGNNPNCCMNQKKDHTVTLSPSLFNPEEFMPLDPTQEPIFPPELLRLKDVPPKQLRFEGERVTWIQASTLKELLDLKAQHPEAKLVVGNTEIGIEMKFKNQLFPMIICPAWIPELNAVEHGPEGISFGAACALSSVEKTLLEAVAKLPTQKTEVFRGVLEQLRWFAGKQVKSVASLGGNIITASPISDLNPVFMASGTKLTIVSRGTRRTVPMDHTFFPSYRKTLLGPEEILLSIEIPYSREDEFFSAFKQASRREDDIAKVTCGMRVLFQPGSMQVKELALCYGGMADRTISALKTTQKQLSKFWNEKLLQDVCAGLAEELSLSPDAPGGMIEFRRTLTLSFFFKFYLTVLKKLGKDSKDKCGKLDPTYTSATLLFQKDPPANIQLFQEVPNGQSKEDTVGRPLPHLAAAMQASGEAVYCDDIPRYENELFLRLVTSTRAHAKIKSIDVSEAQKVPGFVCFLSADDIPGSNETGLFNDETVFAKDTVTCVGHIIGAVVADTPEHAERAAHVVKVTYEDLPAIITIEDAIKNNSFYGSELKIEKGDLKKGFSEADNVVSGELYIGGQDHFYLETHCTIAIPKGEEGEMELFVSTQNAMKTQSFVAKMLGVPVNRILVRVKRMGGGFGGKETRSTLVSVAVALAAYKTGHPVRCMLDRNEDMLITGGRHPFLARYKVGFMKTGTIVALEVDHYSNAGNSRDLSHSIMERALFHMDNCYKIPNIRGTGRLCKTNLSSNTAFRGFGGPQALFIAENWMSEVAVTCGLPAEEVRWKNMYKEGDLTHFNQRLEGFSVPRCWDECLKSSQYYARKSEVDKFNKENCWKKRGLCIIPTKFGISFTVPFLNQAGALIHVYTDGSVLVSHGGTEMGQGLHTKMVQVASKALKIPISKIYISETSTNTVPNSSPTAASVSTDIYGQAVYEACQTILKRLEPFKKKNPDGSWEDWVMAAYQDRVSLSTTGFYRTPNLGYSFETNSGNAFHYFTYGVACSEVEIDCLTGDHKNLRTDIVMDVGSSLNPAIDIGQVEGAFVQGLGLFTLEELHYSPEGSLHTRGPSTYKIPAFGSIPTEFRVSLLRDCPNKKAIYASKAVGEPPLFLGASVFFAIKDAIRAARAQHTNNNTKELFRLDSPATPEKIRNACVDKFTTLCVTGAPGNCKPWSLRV

Row | Structure (SMILES) | IC50 [1] | Activity (mmolequiv/mmol) [2] | inhibition [4] | other results
1 | O=C(/C=C/c1ccc(O)cc1)c1ccccc1 [4-HYDROXYCHALCONE] | 159 µM | < 0.1 | 25.7% | –
2 | O=C(/C=C/c1ccc(O)cc1)c1ccc(O)cc1O [ISOLIQUIRITIGENIN] | 47.3 µM | 0.51 | – | Activity (Mus musculus [5]): 4.45 mg/dL; Activity (Mus musculus [6]): 62 U/g protein; Activity (Mus musculus [7]): Non-Toxic; Activity (Mus musculus [8]): Non-Toxic; Activity (Mus musculus [9]): 5.14 mg/dL; Activity (Mus musculus [10]): 70.5 U/g protein; Activity (Mus musculus [11]): Non-Toxic; Activity (Mus musculus [12]): Non-Toxic; IC50 [3]: 287 µM
3 | Oc1ccc(/C=C/c2cc(O)cc(O)c2)cc1 [RESVERATROL] | – | 0.65 | – | IC50 [3]: 95.1 µM
4 | Oc1ncnc2[nH]ncc12 [ALLOPURINOL] | – | < 0.1 | 20.5% | Activity (Mus musculus [9]): 4.14 mg/dL; Activity (Mus musculus [10]): 50.9 U/g protein
5 | O=C(/C=C/c1ccccc1)c1ccc(O)cc1 [4'-HYDROXYCHALCONE] | – | < 0.1 | 12.5% | inhibition (INH) [13]: Not Active
6 | O=C(/C=C/c1ccccc1O)c1ccccc1O | 87.4 µM | 0.17 | 28% | –
7 | O=C(/C=C/c1ccccc1)c1ccccc1 [CHALCONE] | – | < 0.1 | 18.4% | inhibition (INH) [13]: Not Active
8 | O=C(/C=C/c1ccc(O)cc1)c1ccccc1O | 79.4 µM | 0.24 | 23.1% | –
9 | O=C(/C=C/c1ccccc1O)c1ccccc1 | 145 µM | < 0.1 | 10.8% | –
10 | O=C(/C=C/c1ccc(O)cc1)c1ccc(O)cc1 [4,4'-DIHYDROXYCHALCONE] | 117 µM | 0.43 | 35.9% | –
11 | O=C(/C=C/c1ccc(O)cc1O)c1ccccc1 | – | < 0.1 | 10.8% | inhibition (INH) [13]: Not Active
12 | O=C(/C=C/c1ccccc1O)c1ccc(O)cc1O | 56.8 µM | 0.87 | – | Activity (Mus musculus [5]): 4.5 mg/dL; Activity (Mus musculus [6]): 64.1 U/g protein; Activity (Mus musculus [7]): Non-Toxic; Activity (Mus musculus [8]): Non-Toxic; Activity (Mus musculus [9]): 5.21 mg/dL; Activity (Mus musculus [10]): 73.2 U/g protein; inhibition (INH) [14]: Active; Activity (Mus musculus [11]): Non-Toxic; Activity (Mus musculus [12]): Non-Toxic; Activity (Mus musculus [15]): Dose-dependent effect; IC50 [3]: 128 µM
13 | O=C(/C=C/c1ccccc1)c1ccccc1O [2'-HYDROXYCHALCONE] | 71.3 µM | < 0.1 | 13.5% | –

More lines, main results first:

Row | IC50 [1] | Structure (SMILES) | Activity (mmolequiv/mmol) [2] | inhibition [4] | other results
14 | 107 µM | O=C(/C=C/c1ccccc1)c1ccc(O)cc1O [2',4'-DIHYDROXYCHALCONE] | 0.38 | – | IC50 [3]: 197 µM
15 | 88.3 µM | O=C(/C=C/c1cccc(O)c1)c1cccc(O)c1 | 0.18 | 24.3% | –
16 | 228 µM | O=C(/C=C/c1cccc(O)c1)c1ccccc1 [3-HYDROXY CHALCONE] | < 0.1 | 11.3% | –
17 | 91.8 µM | O=C(/C=C/c1cccc(O)c1)c1ccccc1O | 0.93 | – | IC50 [3]: 108 µM
18 | 133 µM | O=C(/C=C/c1ccc(O)cc1)c1cccc(O)c1 | 0.16 | 19.7% | –
19 | 108 µM | O=C(/C=C/c1cccc(O)c1)c1ccc(O)cc1O | 0.45 | 38.6% | –
20 | 165 µM | O=C(/C=C/c1ccccc1)c1cccc(O)c1 | < 0.1 | 11.7% | –
